From ChEMBL document CHEMBL3272347, “Adamantanamine derivatives. Antimicrobial activities of certain Mannich bases” (1976)
Converted amounts (≈) assume the structure as drawn.

Legend:
Format in all cases: functional
Escherichia coli [1] = assay: Antimicrobial activity against Escherichia coli by tube dilution method
Method in brief: (§1)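 MIC was found by tube dilution, with Me2SO as carrier solvent diluted in the tubes. For M. smegmatis, separate determinations were made in MDTM broth and in MDTM agar.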

Staphylococcus aureus [2] = assay: Antimicrobial activity against Staphylococcus aureus by tube dilution method; method in brief: as §1
Staphylococcus aureus [3] = assay: Antimicrobial activity against Staphylococcus aureus ATCC 10014 assessed as zone of inhibition after 24 hrs at 0.1 mg/0.1 ml by agar diffusion method
Method in brief: (§2)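 Bacteria were tested on seeded agar plates with 12.7-mm disks, each loaded with 0.1 ml of compound in Me2SO (stock used directly or Me2SO-diluted). Disks were held 30 min on a wire screen before placement, four per plate. Incubation was 37°, 24 hr. Inhibition zones were measured by caliper to the nearest 0.1 mm. Replicates were 2–4 per dilution over at least two separate days, averaged.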

[4] = system: Mycolicibacterium smegmatis; assay: Antimicrobial activity against Mycobacterium smegmatis OU 10049 assessed as zone of inhibition after 48 hrs at 0.25 mg/0.1 ml by agar diffusion method
Method in brief: (§3)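 Mycobacterium disk diffusion on MDTM agar. Each disk (12.7 mm) got 0.1 ml of Me2SO solution, was air-stood 30 min, then was placed four per seeded plate. Plates were incubated at 37° for 48 hr. Zone diameter was measured by caliper to 0.1 mm. Results averaged 2–4 replicate disks and ≥2 independent-day experiments.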

[5] = system: Mycolicibacterium smegmatis; assay: Antimicrobial activity against Mycobacterium smegmatis by tube dilution method; method in brief: as §1
Escherichia coli [6] = assay: Antimicrobial activity against Escherichia coli ATCC 8739 assessed as zone of inhibition after 24 hrs at 2 mg/0.1 ml by agar diffusion method; method in brief: as §2
Mycolicibacterium phlei [7] = assay: Antimicrobial activity against Mycobacterium phlei ATCC 356 assessed as zone of inhibition after 48 hrs at 0.25 mg/0.1 ml by agar diffusion method; method in brief: as §3
Aspergillus niger [8] = assay: Antimicrobial activity against Aspergillus niger OU S-23 assessed as zone of inhibition after 48 hrs at 2 mg/0.1 ml by agar diffusion method
Method in brief: (§4)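 Disk agar diffusion on SDA. Compound in Me2SO stock, used neat or diluted in Me2SO, was loaded at 0.1 ml per 12.7-mm disk. Disks stood 30 min on mesh, then went four per seeded plate. Plates ran at 37° for 48 hr (A. niger) or 24 hr (C. albicans). Zones were read by caliper to 0.1 mm. There were 2–4 replicate disks per dilution and ≥2 experiments on separate days with same-day stocks; results were averaged.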

Pseudomonas aeruginosa [9] = assay: Antimicrobial activity against Pseudomonas aeruginosa OU 10048 assessed as zone of inhibition after 24 hrs at 4 mg/0.1 ml by agar diffusion method; method in brief: as §2
Escherichia coli [10] = assay: Antimicrobial activity against Escherichia coli ATCC 11303 assessed as zone of inhibition after 24 hrs at 1 mg/0.1 ml by agar diffusion method; method in brief: as §2
Candida albicans [11] = assay: Antimicrobial activity against Candida albicans CDC MI-023 assessed as zone of inhibition after 24 hrs at 0.5 mg/0.1 ml by agar diffusion method; method in brief: as §4
Staphylococcus aureus [12] = assay: Antimicrobial activity against Staphylococcus aureus ATCC 10001 assessed as zone of inhibition after 24 hrs at 0.1 mg/0.1 ml by agar diffusion method; method in brief: as §2
Escherichia coli [13] = assay: Antimicrobial activity against Escherichia coli ATCC 10586 assessed as zone of inhibition after 24 hrs at 1 mg/0.1 ml by agar diffusion method; method in brief: as §2
Escherichia coli [14] = assay: Antimicrobial activity against Escherichia coli ATCC 11303 assessed as zone of inhibition after 24 hrs at 0.1 mg/0.1 ml by agar diffusion method; method in brief: as §2
Staphylococcus aureus [15] = assay: Antimicrobial activity against Staphylococcus aureus ATCC 10001 assessed as zone of inhibition after 24 hrs at 0.05 mg/0.1 ml by agar diffusion method; method in brief: as §2
Candida albicans [16] = assay: Antimicrobial activity against Candida albicans CDC MI-023 assessed as zone of inhibition after 24 hrs at 0.1 mg/0.1 ml by agar diffusion method; method in brief: as §4
Escherichia coli [17] = assay: Antimicrobial activity against Escherichia coli ATCC 10586 assessed as zone of inhibition after 24 hrs at 0.25 mg/0.1 ml by agar diffusion method; method in brief: as §2
Escherichia coli [18] = assay: Antimicrobial activity against Escherichia coli ATCC 8739 assessed as zone of inhibition after 24 hrs at 0.5 mg/0.1 ml by agar diffusion method; method in brief: as §2
Staphylococcus aureus [19] = assay: Antimicrobial activity against Staphylococcus aureus ATCC 10014 assessed as zone of inhibition after 24 hrs at 0.05 mg/0.1 ml by agar diffusion method; method in brief: as §2
[20] = system: Mycolicibacterium smegmatis; assay: Antimicrobial activity against Mycobacterium smegmatis OU 10049 assessed as zone of inhibition after 48 hrs at 0.5 mg/0.1 ml by agar diffusion method; method in brief: as §3
Staphylococcus aureus [21] = assay: Antimicrobial activity against Staphylococcus aureus ATCC 10014 assessed as zone of inhibition after 24 hrs at 2 mg/0.1 ml by agar diffusion method; method in brief: as §2
Mycolicibacterium phlei [22] = assay: Antimicrobial activity against Mycobacterium phlei ATCC 356 assessed as zone of inhibition after 48 hrs at 0.5 mg/0.1 ml by agar diffusion method; method in brief: as §3
Staphylococcus aureus [23] = assay: Antimicrobial activity against Staphylococcus aureus ATCC 10001 assessed as zone of inhibition after 24 hrs at 2 mg/0.1 ml by agar diffusion method; method in brief: as §2
Candida albicans [24] = assay: Antimicrobial activity against Candida albicans CDC MI-023 assessed as zone of inhibition after 24 hrs at 4 mg/0.1 ml by agar diffusion method; method in brief: as §4
Escherichia coli [25] = assay: Antimicrobial activity against Escherichia coli ATCC 10586 assessed as zone of inhibition after 24 hrs at 2 mg/0.1 ml by agar diffusion method; method in brief: as §2
Escherichia coli [26] = assay: Antimicrobial activity against Escherichia coli ATCC 11303 assessed as zone of inhibition after 24 hrs at 2 mg/0.1 ml by agar diffusion method; method in brief: as §2
Aspergillus niger [27] = assay: Antimicrobial activity against Aspergillus niger OU S-23 assessed as zone of inhibition after 48 hrs at 4 mg/0.1 ml by agar diffusion method; method in brief: as §4
Escherichia coli [28] = assay: Antimicrobial activity against Escherichia coli ATCC 8739 assessed as zone of inhibition after 24 hrs at 4 mg/0.1 ml by agar diffusion method; method in brief: as §2
Mycolicibacterium phlei [29] = assay: Antimicrobial activity against Mycobacterium phlei ATCC 356 assessed as zone of inhibition after 48 hrs at 0.1 mg/0.1 ml by agar diffusion method; method in brief: as §3
Staphylococcus aureus [30] = assay: Antimicrobial activity against Staphylococcus aureus ATCC 10014 assessed as zone of inhibition after 24 hrs at 0.25 mg/0.1 ml by agar diffusion method; method in brief: as §2
Staphylococcus aureus [31] = assay: Antimicrobial activity against Staphylococcus aureus ATCC 10001 assessed as zone of inhibition after 24 hrs at 0.25 mg/0.1 ml by agar diffusion method; method in brief: as §2
[32] = system: Mycolicibacterium smegmatis; assay: Antimicrobial activity against Mycobacterium smegmatis OU 10049 assessed as zone of inhibition after 48 hrs at 0.1 mg/0.1 ml by agar diffusion method; method in brief: as §3
Candida albicans [33] = assay: Antimicrobial activity against Candida albicans CDC MI-023 assessed as zone of inhibition after 24 hrs at 2 mg/0.1 ml by agar diffusion method; method in brief: as §4
Escherichia coli [34] = assay: Antimicrobial activity against Escherichia coli ATCC 10586 assessed as zone of inhibition after 24 hrs at 0.5 mg/0.1 ml by agar diffusion method; method in brief: as §2
Escherichia coli [35] = assay: Antimicrobial activity against Escherichia coli ATCC 11303 assessed as zone of inhibition after 24 hrs at 0.5 mg/0.1 ml by agar diffusion method; method in brief: as §2
Pseudomonas aeruginosa [36] = assay: Antimicrobial activity against Pseudomonas aeruginosa OU 10048 assessed as zone of inhibition after 24 hrs at 0.5 mg/0.1 ml by agar diffusion method; method in brief: as §2
Aspergillus niger [37] = assay: Antimicrobial activity against Aspergillus niger OU S-23 assessed as zone of inhibition after 48 hrs at 0.25 mg/0.1 ml by agar diffusion method; method in brief: as §4

Row | SMILES | MIC (Escherichia coli [1]) [µg/mL] | MIC (Staphylococcus aureus [2]) [µg/mL] | MIC [5] [µg/mL] | inhibition zone (IZ) [4] [mm] | inhibition zone (IZ) (Escherichia coli [6]) [mm] | inhibition zone (IZ) (Mycolicibacterium phlei [7]) [mm] | inhibition zone (IZ) (Aspergillus niger [8]) [mm] | inhibition zone (IZ) (Pseudomonas aeruginosa [9]) [mm] | inhibition zone (IZ) (Candida albicans [11]) [mm] | inhibition zone (IZ) (Escherichia coli [18]) [mm] | inhibition zone (IZ) [20] [mm] | inhibition zone (IZ) (Mycolicibacterium phlei [22]) [mm] | inhibition zone (IZ) (Escherichia coli [25]) [mm] | inhibition zone (IZ) (Escherichia coli [26]) [mm] | inhibition zone (IZ) (Aspergillus niger [27]) [mm] | inhibition zone (IZ) (Staphylococcus aureus [30]) [mm] | inhibition zone (IZ) (Staphylococcus aureus [31]) [mm] | further results
1 | CC(CNC12CC3CC(CC(C3)C1)C2)C(=O)c1ccccc1.Cl (configuration not stated) |  |  |  |  | 16.1 |  |  | 15 |  |  | 17 | 17.3 | 16.4 | 17.2 | 15 |  |  | inhibition zone (IZ) (Staphylococcus aureus [21]): 16.3 mm; inhibition zone (IZ) (Staphylococcus aureus [23]): 16.2 mm; inhibition zone (IZ) (Candida albicans [24]): <15 mm
2 | Oc1ccc(-c2ccccc2)cc1CNC12CC3CC(CC(C3)C1)C2 |  |  | 62.5 (≈ 187 µM) |  |  |  |  | 15 |  |  |  |  | 15 | 15.1 | <15 | 16.8 | 17.3 | inhibition zone (IZ) (Escherichia coli [28]): 15.6 mm; inhibition zone (IZ) (Mycolicibacterium phlei [29]): 18.9 mm; inhibition zone (IZ) [32]: 18.7 mm; inhibition zone (IZ) (Candida albicans [33]): 15.8 mm
3 | Oc1ccc(/N=N/c2ccccc2)cc1CNC12CC3CC(CC(C3)C1)C2 |  |  |  |  |  |  |  |  | <15 | 15 | 15.5 | <15 |  |  |  | 15.4 | <15 | inhibition zone (IZ) (Escherichia coli [34]): 15 mm; inhibition zone (IZ) (Escherichia coli [35]): <15 mm; inhibition zone (IZ) (Pseudomonas aeruginosa [36]): 15 mm; inhibition zone (IZ) (Aspergillus niger [37]): 15 mm

Further lines, with some results ahead:

Row | MIC (Escherichia coli [1]) [µg/mL] | MIC (Staphylococcus aureus [2]) [µg/mL] | MIC [5] [µg/mL] | SMILES | inhibition zone (IZ) [4] [mm] | inhibition zone (IZ) (Escherichia coli [6]) [mm] | inhibition zone (IZ) (Mycolicibacterium phlei [7]) [mm] | inhibition zone (IZ) (Aspergillus niger [8]) [mm] | inhibition zone (IZ) (Pseudomonas aeruginosa [9]) [mm] | inhibition zone (IZ) (Candida albicans [11]) [mm] | inhibition zone (IZ) (Escherichia coli [18]) [mm] | inhibition zone (IZ) [20] [mm] | inhibition zone (IZ) (Mycolicibacterium phlei [22]) [mm] | inhibition zone (IZ) (Escherichia coli [25]) [mm] | inhibition zone (IZ) (Escherichia coli [26]) [mm] | inhibition zone (IZ) (Aspergillus niger [27]) [mm] | inhibition zone (IZ) (Staphylococcus aureus [30]) [mm] | inhibition zone (IZ) (Staphylococcus aureus [31]) [mm] | further results
4 | 500 | 125 | 500 | Cl.O=C(CCNC12CC3CC(CC(C3)C1)C2)c1ccc([N+](=O)[O-])cc1 | 17.4 | 16.5 | 19.4 | 15.2 | <14 | 16.4 |  |  |  |  |  |  |  |  | inhibition zone (IZ) (Staphylococcus aureus [3]): 15.8 mm; inhibition zone (IZ) (Escherichia coli [10]): 16.5 mm; inhibition zone (IZ) (Staphylococcus aureus [12]): 16 mm; inhibition zone (IZ) (Escherichia coli [13]): 15.3 mm
5 | 500 | 125 | 125 | Cl.O=C(CCNC12CC3CC(CC(C3)C1)C2)c1ccc(Br)cc1 | 17 |  | 19.2 | 19 | <15 |  | 17.8 |  |  |  |  |  |  |  | inhibition zone (IZ) (Escherichia coli [14]): 15.6 mm; inhibition zone (IZ) (Staphylococcus aureus [15]): 16.6 mm; inhibition zone (IZ) (Candida albicans [16]): 15.1 mm; inhibition zone (IZ) (Escherichia coli [17]): 15.3 mm; inhibition zone (IZ) (Staphylococcus aureus [19]): 17 mm
